Bioassay records from PubChem BioAssay.
An excerpt weighted towards active compounds, which were near 1.4% of everything screened.
HKDC1 inh: HKDC1 hexokinase inhibitors, primary screen, biochemical, fluorescence, uHTS; recombinant HKDC1, G6PDH/diaphorase resazurin coupled fluorescence; inhibition, % at 20 µM; 0.16% of 340,000 active; AID 493160, 2011;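 active means inhibition above about 35% when tested at 20 µM, limit read from the data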;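 further: plate controls were DMSO wells with enzyme for no effect and DMSO wells lacking enzyme for full effect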
Target sequence (Q2TB90 whole entry, looked up): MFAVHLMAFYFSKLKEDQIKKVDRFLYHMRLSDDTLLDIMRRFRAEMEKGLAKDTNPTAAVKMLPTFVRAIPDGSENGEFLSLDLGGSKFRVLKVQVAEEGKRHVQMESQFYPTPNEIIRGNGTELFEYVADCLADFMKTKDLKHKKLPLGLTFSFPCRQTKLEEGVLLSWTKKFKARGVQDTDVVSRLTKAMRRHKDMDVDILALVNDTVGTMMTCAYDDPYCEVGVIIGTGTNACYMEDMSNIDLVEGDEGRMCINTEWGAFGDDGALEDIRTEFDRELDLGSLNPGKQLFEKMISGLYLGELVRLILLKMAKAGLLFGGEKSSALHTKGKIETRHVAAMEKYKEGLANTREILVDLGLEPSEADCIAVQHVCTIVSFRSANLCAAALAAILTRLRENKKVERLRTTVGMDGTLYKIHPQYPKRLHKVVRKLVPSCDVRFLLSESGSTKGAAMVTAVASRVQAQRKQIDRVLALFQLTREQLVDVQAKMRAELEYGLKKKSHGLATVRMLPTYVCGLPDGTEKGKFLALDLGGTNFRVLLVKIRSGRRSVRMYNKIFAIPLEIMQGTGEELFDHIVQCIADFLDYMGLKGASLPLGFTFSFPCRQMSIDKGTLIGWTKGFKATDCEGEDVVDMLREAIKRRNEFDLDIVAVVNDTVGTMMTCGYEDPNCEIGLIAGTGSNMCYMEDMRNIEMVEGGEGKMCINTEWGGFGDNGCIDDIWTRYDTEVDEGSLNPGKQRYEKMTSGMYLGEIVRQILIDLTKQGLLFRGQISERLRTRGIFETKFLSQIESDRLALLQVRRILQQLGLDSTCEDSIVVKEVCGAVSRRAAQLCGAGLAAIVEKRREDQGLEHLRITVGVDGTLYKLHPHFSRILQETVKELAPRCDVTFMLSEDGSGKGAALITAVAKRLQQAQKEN
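System: Recombinant HKDC1 hexokinase | Amount: HKDC1 at 5 µg/mL | Reagent: Glucose with 1 mM ATP | Doses: Single 20 µM dose | Incubation: Reaction time 90 min, room temperature, protected from light | Signal: Coupled resazurin fluorescence, excitation 525 nm, emission 613 nm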
Diaph inh CS: diaphorase inhibitors and chemical oxidizers, primary screen, counter-screen for diaphorase-coupled primary assays, biochemical, uHTS, resorufin fluorescence. diaphorase resazurin-to-resorufin fluorescence, NADH, 16 min; bacterial (C. kluyveri) enzyme, not human. inhibition, % at 20 µM. 0.69% of 190,000 active. AID 1217, 2008;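 active means primary screen inhibition at 20 µM above a set limit, cut at about 50% in these data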;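 further: plate controls were DMSO with full reaction for no effect and wells lacking NADH for full effect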
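Assay system: diaphorase enzyme from Clostridium kluyveri. Quantity: enzyme working solution with 0.14 U/mL diaphorase. Schedule: reaction incubation of 16 min at room temperature. Technique: resorufin fluorescence, excitation 544 nm, emission 590 nm. Controls: No-NADH positive control and DMSO neutral control.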
Fh CTSL1 inh: Fasciola hepatica cathepsin L1 inhibitors, primary screen, counter-screen for PFM18AAP inhibitor project, biochemical, QFRET, fluorogenic peptide substrate; 0.49% of 300,000 active; recombinant F. hepatica cathepsin L1, Z-Leu-Arg-MCA fluorescence; inhibition, % at 5.96 µM; AID 1906, 2009;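 active means inhibition above the mean of all tested compounds plus 3 SD, set per screening campaign, cut at about 17% in these data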;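 further: 0% = plate median of test compound wells and 100% = 1 µM Z-Phe-Ala-diazomethylketone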
Diaph act CS: compounds boosting diaphorase resazurin reduction – biochemical, uHTS, resorufin fluorescence, counter-screen for diaphorase-coupled primary assays, primary screen. activation factor at 20 µM. Diaphorase/resazurin coupled assay, 16 min; stronger effect = higher value; 1 = vehicle wells, 0 = NADH-free wells. 0.005% of 190,000 active;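 active means diaphorase activity raised at least twofold by the compound at 20 µM; inactive means activation factor below 2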
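Test system: Clostridium kluyveri diaphorase, purified enzyme. Buffer or medium: 50 mM HEPES pH 7.4 buffer plus MgCl2 and Tween 20. Also added: 0.114 mM NADH and 0.1 mM resazurin, final amounts. Dosing: compound 20 µM once, DMSO 1%. Schedule: 16 min enzyme reaction, ambient temperature. Detection: fluorescence of resorufin, 544 nm excitation, 590 nm emission.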
ATG4B inh: ATG4B protease inhibitors, primary screen, biochemical, fluorescence, uHTS | AID 504462, 2011 | Cysteine protease ATG4B (Homo sapiens), Q9Y4P1 | ATG4B cleavage of LC3-PLA2, NBD-HPC fluorescence, 1 h | 0.51% of 340,000 active | inhibition, % at 8.33 µM; in the data active means inhibition above about 40%
ATG4B conf: ATG4B protease inhibitors, retest, confirmation, biochemical, fluorescence, single concentration; 92% of 320 active; AID 504757, 2011; ATG4B protease fluorescent substrate cleavage assay; inhibition, % at 8.33 µM; shares compounds with ATG4B inh; in the data active means inhibition above about 39%
PLA2 counter: PLA2 enzyme inhibition, counter-screen for ATG4B inhibitor project, biochemical, single concentration, uHTS hits; shares compounds with ATG4B inh; purified PLA2, NBD-C6-HPC fluorescence, 45 min; inhibition, % at 8.33 µM; 66% of 1,600 active; AID 588402, 2011; in the data active means inhibition above about 50%
Numbers without * were called inactive; . = not tested or not shown.

SMILES | HKDC1 inh | Diaph inh CS | Fh CTSL1 inh | Diaph act CS | ATG4B inh | PLA2 counter | others
N#CC1(NC(=O)CN2C(=O)NC3(CCCCCC3)C2=O)CCCCC1 | -2 | . | . | . | 6 | .
COc1cccc(CNC(=S)Nc2cccc(Cl)c2C)c1 | 4 | . | -3 | . | 54* | 65*
CNc1ccccc(C(=O)/C=C/c2ccccc2OC)c1=O | 10 | 30 | -2 | 0.7 | 0 | .
Cn1cnnc1Sc1nc([N+](=O)[O-])nn1C | 2 | 10 | -8 | 0.9 | -5 | .
CCN(Cc1ccccc1)c1ccc(N=Nc2nn(C)c(C)c2[N+](=O)[O-])cc1 | -2 | 13 | 3 | 0.9 | 53* | 35
C=CCOC(=O)c1cc(-c2ccc(/C=C3\C(=O)NC(=O)C(C#N)=C3C)o2)ccc1Cl | 29 | 42 | . | 0.6 | 70* | 50
CN(C)CCC(=O)N1C/C(=C/c2ccccc2)C(=O)/C(=C\c2ccccc2)C1 | 12 | . | . | . | 17 | .
OCC1OC(Oc2cccc3ccccc23)C(O)C(O)C1O (stereo not given) | -1 | . | -4 | . | -4 | .
CC1C(=O)Nc2ccc(S(=O)(=O)N3CCCCCC3)cc21 (stereo not given) | -7 | . | . | . | -3 | .
CC(C)(C)[C@H]1COC(=O)[C@@H](Cc2ccc(F)cc2)CC/C=C/C[C@@H](CC(=O)N[C@@H](CO)Cc2ccccc2)C(=O)N1 | 0 | . | . | . | -8 | .
CCN(C(=O)CSc1nc2n[nH]c(C)c2c(=N)n1-c1ccc(Cl)c(C)c1)c1cccc(C)c1 | 1 | . | 1 | . | -14 | .
Cc1ccccc1CN1CCN(S(=O)(=O)c2ccc(F)cc2)CC1 | 4 | 22 | -1 | 0.8 | -9 | .
CC(C)(C)OC(=O)C[C@H]1C/C=C\C[C@H](CC(=O)N(CCO)Cc2ccccc2)C(=O)N[C@H](C(C)(C)C)COC1=O | -6 | . | . | . | 1 | .
COc1ccc(C2C(C(C)=O)=C(C)N=c3s/c(=C\c4cc(C)n(C)c4C)c(=O)n32)c(OC)c1 (stereo not given) | 4 | 27 | 4 | 0.7 | 56* | 73*
CC1(C)Cc2c(sc(NC(=O)c3ccco3)c2C(=O)O)CO1 | -9 | 18 | -1 | 0.8 | -6 | .
C=Cc1ccc(COC(=O)c2cn(CC)c3nc(C)ccc3c2=O)cc1 | 4 | . | 0 | . | 40* | 49
Cc1ccc(-n2c(SCC(=O)N/N=C/c3c(C)nn(-c4ccccc4)c3C)nc3ccccc3c2=O)cc1 | -2 | 21 | 4 | 0.8 | 40* | -4 | ATG4B conf=78*
S=C(NCc1ccccc1)Nc1cccc(Cl)c1 | -6 | 10 | -3 | 0.9 | 50* | 43 | ATG4B conf=59*
CC(C)C[C@H](NC(=O)OC(C)(C)C)C(=O)N/N=C/c1ccc2nccnc2c1 | -5 | 8 | 4 | 0.9 | -2 | .
CC(C)C[C@H](NC(=O)OC(C)(C)C)C(=O)N/N=C/C1=Cc2ccccc2OC1C (stereo not given in full) | -5 | 31 | 7 | 0.7 | 42* | 31 | ATG4B conf=69*
Cc1ccsc1/C=C1\CCc2ccccc2C1=O | 17 | 27 | 0 | 0.7 | 46* | 68*
COC(=O)c1ccc(CSc2nc3c(c(=O)n2-c2ccc(F)cc2)SCC3)o1 | -4 | 20 | 2 | 0.8 | 48* | 50
C#CCCC(=O)c1ccccc1/C=[N+](\[O-])c1ccccc1 | 6 | . | . | . | 42* | 62*
O=c1[nH]c(=S)[nH]c2c1C(c1ccc(Br)cc1)c1c([nH]c(=S)[nH]c1=O)O2 | 18 | . | 8 | . | 53* | 1 | ATG4B conf=15
